According to ChEMBL document CHEMBL4196017, “Design, synthesis and identification of silicon-containing HCV NS5A inhibitors with pan-genotype activity” (Eur J Med Chem, 2018):

Columns and labels:
[1] = target: T1, Nonstructural protein 5A (Hepatitis C virus) (UniProt Q5L478); assay: Potency index, ratio of ombitasvir IC50 to compound IC50 for inhibition of NS5A in HCV genotype 3a infected in human HuH7 replicon cells expressing HCV genotype 1b chimeric replicon; assay type: cell-based; conditions: Hepatitis C virus subtype 3a
T1 sequence (whole entry): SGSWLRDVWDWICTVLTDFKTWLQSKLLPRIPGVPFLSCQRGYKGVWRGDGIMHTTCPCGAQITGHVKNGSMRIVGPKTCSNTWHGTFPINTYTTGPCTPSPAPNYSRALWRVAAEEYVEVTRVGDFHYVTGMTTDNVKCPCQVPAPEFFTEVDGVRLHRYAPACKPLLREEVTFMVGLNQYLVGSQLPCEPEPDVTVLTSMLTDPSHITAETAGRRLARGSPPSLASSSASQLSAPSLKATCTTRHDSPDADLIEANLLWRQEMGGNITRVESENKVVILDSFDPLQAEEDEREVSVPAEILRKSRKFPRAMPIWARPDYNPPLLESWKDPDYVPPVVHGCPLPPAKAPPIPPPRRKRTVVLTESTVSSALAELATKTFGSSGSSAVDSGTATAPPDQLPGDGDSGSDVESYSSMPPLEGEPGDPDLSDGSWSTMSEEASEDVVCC

[2] = system: Mus musculus; assay: Toxicity in ICR mouse assessed as blood glucose level at 150 mg/kg, po administered via gavage once daily for 14 days (reference value: 3.64 +/- 0.79 umol/L); assay type: organism-based; conditions: in vivo, 336 h
Summary of the method: (§1)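 ICR mice, 5 males + 5 females per group, dosed by gavage once daily at 150 mg/kg (20 ml/kg) or vehicle for 14 days; killed after the 14th dose; blood from abdominal aorta under ether anaesthesia for hematology and clinical chemistry; mean ± SD, n = 10.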

[3] = system: Mus musculus; assay: Toxicity in ICR mouse assessed as ovary weight at 150 mg/kg, po administered via gavage once daily for 14 days (reference value: 0.079 +/- 0.007 g); assay type: organism-based; conditions: in vivo, 336 h
[4] = system: Mus musculus; assay: Toxicity in ICR mouse assessed as brain weight at 150 mg/kg, po administered via gavage once daily for 14 days (reference value: 1.686 +/- 0.241 g); assay type: organism-based; conditions: in vivo, 336 h
[5] = system: Mus musculus; assay: Toxicity in ICR mouse assessed as creatinine level in serum at 150 mg/kg, po administered via gavage once daily for 14 days (reference value: 25.22 +/- 3.42 umol/L); assay type: organism-based; conditions: in vivo, 336 h
[6] = target: T1, Nonstructural protein 5A (Hepatitis C virus); assay: Potency index, ratio of ombitasvir IC50 to compound IC50 for inhibition of NS5A in HCV genotype 6a infected in human HuH7 replicon cells expressing HCV genotype 1b chimeric replicon; assay type: cell-based; conditions: Hepatitis C virus subtype 6a
[7] = system: Mus musculus; assay: Toxicity in ICR mouse assessed as eosinophil level in serum at 150 mg/kg, po administered via gavage once daily for 14 days (reference value: 1.66 +/- 0.54%); assay type: organism-based; conditions: in vivo, 336 h
Summary of the method: (§2)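 Haematology on abdominal aortic blood taken at necropsy under ether anaesthesia after 14 daily gavage doses (20 ml/kg) in ICR mice, 5 per sex per group, vehicle control. Parameters: WBC, RBC, haemoglobin, platelets, reticulocyte ratio and differential leukocyte counts; mean ± SD, n = 10.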

[8] = system: Mus musculus; assay: Toxicity in ICR mouse assessed as spleen weight at 150 mg/kg, po administered via gavage once daily for 14 days (reference value: 0.355 +/- 0.1 g); assay type: organism-based; conditions: in vivo, 336 h
[9] = system: Mus musculus; assay: Toxicity in ICR mouse assessed as total bilirubin level in serum at 150 mg/kg, po administered via gavage once daily for 14 days (reference value: 9.95 +/- 2.18 umol/L); assay type: organism-based; conditions: in vivo, 336 h
[10] = system: Mus musculus; assay: Toxicity in ICR mouse assessed as body weight at 150 mg/kg, po administered via gavage once daily for 14 days (reference value: 25.8 +/- 3.5 g); assay type: organism-based; conditions: in vivo, 336 h
[11] = system: Mus musculus; assay: Toxicity in ICR mouse assessed as alanine aminotransferase level in serum at 150 mg/kg, po administered via gavage once daily for 14 days (reference value: 28.33 +/- 9.89 U/L); assay type: organism-based; conditions: in vivo, 336 h; summary of the method: as §1
[12] = system: Mus musculus; assay: Toxicity in ICR mouse assessed as gamma glutamyltransferase level in serum at 150 mg/kg, po administered via gavage once daily for 14 days (reference value: 0 U/L); assay type: organism-based; conditions: in vivo, 336 h
[13] = system: Mus musculus; assay: Toxicity in ICR mouse assessed as testis weight at 150 mg/kg, po administered via gavage once daily for 14 days (reference value: 0.881 +/- 0.037 g); assay type: organism-based; conditions: in vivo, 336 h
[14] = system: Mus musculus; assay: Toxicity in ICR mouse assessed as reticulocyte level in serum at 150 mg/kg, po administered via gavage once daily for 14 days (reference value: 4.73 +/- 0.56%); assay type: organism-based; conditions: in vivo, 336 h; summary of the method: as §2
[15] = system: Mus musculus; assay: Toxicity in ICR mouse assessed as thymus weight at 150 mg/kg, po administered via gavage once daily for 14 days (reference value: 0.289 +/- 0.081 g); assay type: organism-based; conditions: in vivo, 336 h
[16] = system: Mus musculus; assay: Toxicity in ICR mouse assessed as hemoglobin concentration at 150 mg/kg, po administered via gavage once daily for 14 days (reference value: 157.4 +/- 15.5 g/L); assay type: organism-based; conditions: in vivo, 336 h; summary of the method: as §2
[17] = system: Mus musculus; assay: Toxicity in ICR mouse assessed as WBC count at 150 mg/kg, po administered via gavage once daily for 14 days (reference value: 7.03 +/- 1.56 10^9/L); assay type: organism-based; conditions: in vivo, 336 h; summary of the method: as §1
[18] = system: Mus musculus; assay: Toxicity in ICR mouse assessed as aspartate aminotransferase level in serum at 150 mg/kg, po administered via gavage once daily for 14 days (reference value: 111.44 +/- 32.76 U/L); assay type: organism-based; conditions: in vivo, 336 h; summary of the method: as §1
[19] = system: Mus musculus; assay: Toxicity in ICR mouse assessed as heart weight at 150 mg/kg, po administered via gavage once daily for 14 days (reference value: 0.539 +/- 0.094 g); assay type: organism-based; conditions: in vivo, 336 h
[20] = system: Mus musculus; assay: Toxicity in ICR mouse assessed as RBC count at 150 mg/kg, po administered via gavage once daily for 14 days (reference value: 9.04 +/- 0.8 10^12/L); assay type: organism-based; conditions: in vivo, 336 h; summary of the method: as §1
[21] = system: Mus musculus; assay: Toxicity in ICR mouse assessed as monocyte level in serum at 150 mg/kg, po administered via gavage once daily for 14 days (reference value: 12.93 +/- 3.61%); assay type: organism-based; conditions: in vivo, 336 h; summary of the method: as §2
[22] = system: Mus musculus; assay: Toxicity in ICR mouse assessed as alkaline phosphatase level in serum at 150 mg/kg, po administered via gavage once daily for 14 days (reference value: 114.44 +/- 21.78 U/L); assay type: organism-based; conditions: in vivo, 336 h; summary of the method: as §1
[23] = system: Mus musculus; assay: Toxicity in ICR mouse assessed as triglyceride level at 150 mg/kg, po administered via gavage once daily for 14 days (reference value: 1.67 +/- 0.32 mmol/L); assay type: organism-based; conditions: in vivo, 336 h
[24] = system: Mus musculus; assay: Toxicity in ICR mouse assessed as serum creatine kinase level at 150 mg/kg, po administered via gavage once daily for 14 days (reference value: 705.78 +/- 330.84 U/L); assay type: organism-based; conditions: in vivo, 336 h
[25] = system: Mus musculus; assay: Toxicity in ICR mouse assessed as blood urea nitrogen level in serum at 150 mg/kg, po administered via gavage once daily for 14 days (reference value: 10.44 +/- 1.77 mmol/L); assay type: organism-based; conditions: in vivo, 336 h; summary of the method: as §1
[26] = system: Mus musculus; assay: Toxicity in ICR mouse assessed as serum glutamate dehydrogenase level at 150 mg/kg, po administered via gavage once daily for 14 days (reference value: 13.78 +/- 2.86 U/L); assay type: organism-based; conditions: in vivo, 336 h
[27] = system: Mus musculus; assay: Toxicity in ICR mouse assessed as total cholesterol level at 150 mg/kg, po administered via gavage once daily for 14 days (reference value: 0.93 +/- 0.31 mmol/L); assay type: organism-based; conditions: in vivo, 336 h

**Q.** Which Ratio IC50 [1] does the source give for `CC[Si](CC)(CC)c1ccc(N2[C@H](c3ccc(NC(=O)[C@@H]4CCCN4C(=O)[C@@H](NC(=O)OC)C(C)C)cc3)CC[C@H]2c2ccc(NC(=O)[C@@H]3CCCN3C(=O)[C@@H](NC(=O)OC)C(C)C)cc2)cc1` here?
**A.** 8.6

**Q.** And the Activity [2]?
**A.** 4.18 mmol/L

**Q.** What about the Activity [3] of the same compound?
**A.** 0.097 g

**Q.** And the Activity [4]?
**A.** 1.807 g

**Q.** What about the Activity [5] of the same compound?
**A.** 23.2 µmol/L

**Q.** And the Ratio IC50 [6]?
**A.** 7.6

**Q.** What about the Activity [7] of the same compound?
**A.** 1.88%

**Q.** And the Activity [8]?
**A.** 0.345 g

**Q.** And the Activity [9]?
**A.** 11.24 µmol/L

**Q.** And the Activity [10]?
**A.** 24 g

**Q.** And the Activity [11]?
**A.** 25.3 U/L

**Q.** What about the Activity [12] of the same compound?
**A.** 0.03 U/L

**Q.** What about the Activity [13] of the same compound?
**A.** 0.789 g

**Q.** And the Activity [14]?
**A.** 3.88%

**Q.** And the Activity [15]?
**A.** 0.24 g

**Q.** What about the Activity [16] of the same compound?
**A.** 154.6 g/L

**Q.** What about the Activity [17] of the same compound?
**A.** 6.2 ×10⁹ /L

**Q.** What about the Activity [18] of the same compound?
**A.** 110.6 U/L

**Q.** What about the Activity [19] of the same compound?
**A.** 0.567 g

**Q.** What about the Activity [20] of the same compound?
**A.** 9 ×10¹² /L

**Q.** And the Activity [21]?
**A.** 12.44%

**Q.** And the Activity [22]?
**A.** 105.7 U/L

**Q.** And the Activity [23]?
**A.** 1.53 mmol/L

**Q.** And the Activity [24]?
**A.** 953.3 U/L

**Q.** And the Activity [25]?
**A.** 10.16 mmol/L

**Q.** And the Activity [26]?
**A.** 15.1 U/L

**Q.** And the Activity [27]?
**A.** 0.85 mmol/L
